In ChEMBL document CHEMBL3774372, “Design, physico-chemical properties and biological evaluation of some new N-[(phenoxy)alkyl]- and N-{2-[2-(phenoxy)ethoxy]ethyl}aminoalkanols as anticonvulsant agents” (Bioorg Med Chem, 2016):
Calls of active or inactive are those of the source.

How the values were obtained:
[1] = test system: Mus musculus; experiment: Neurotoxicity in mouse at 50 mg/kg, ip after 0.5 hrs by rotarod test; format: toxicity, organism-based; settings: in vivo
How it was run: (§1)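 Mice were dosed ip with compound suspended in 0.5% methylcellulose. Rotarod: a 1 in. knurled rod turning at 6 rpm. Neurotoxicity was scored as failure to stay on the rod for at least 1 min in each of three trials. Results are given as the number of animals affected out of the number tested.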

[2] = test system: Vibrio harveyi; experiment: Mutagenicity in Vibrio harveyi BB7M assessed as number of colonies after 48 hrs (reference value: 13 to 14 no_unit); format: ADME, organism-based; settings: in vivo
How it was run: (§2)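 Vibrio harveyi mutagenicity test: test compound was added to exponentially growing cultures (A600 = 0.1, 30 °C) and grown to OD600 0.3–0.4. Then 5 × 10^6 cells were plated on BOSS agar with neomycin (final 100 µg/mL) and incubated 48 h at 30 °C. Neomycin-resistant colonies were counted. Triplicate; controls were water, DMSO and NQNO 40 ng/mL.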

[3] = test system: Vibrio harveyi; experiment: Mutagenicity in Vibrio harveyi BB7X assessed as number of colonies after 48 hrs (reference value: 15 to 16 no_unit); format: ADME, organism-based; settings: in vivo; how it was run: as §2
[4] = test system: Mus musculus; experiment: Neurotoxicity in mouse at 50 mg/kg, ip after 2 hrs by rotarod test; format: toxicity, organism-based; settings: in vivo; how it was run: as §1
[5] = test system: Vibrio harveyi; experiment: Antimutagenic activity against Vibrio harveyi BB7XM assessed as inhibition of NQNO-induced mutagenicity after 48 hrs; format: functional
How it was run: (§3)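 V. harveyi cultures grown exponentially to A600 0.1 at 30 °C, exposed to test compound for 15 min, then to NQNO, and grown on to A600 0.3–0.4. 5 × 10⁶ cells plated on BOSS agar with neomycin (100, final). Neomycin-resistant colonies counted after 48 h at 30 °C. Result given as % inhibition of NQNO mutagenicity; three independent repeats.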

[6] = test system: Vibrio harveyi; experiment: Antimutagenic activity against Vibrio harveyi BB7 assessed as inhibition of NQNO-induced mutagenicity after 48 hrs; format: functional; how it was run: as §3
[7] = test system: Vibrio harveyi; experiment: Antimutagenic activity against Vibrio harveyi BB7X assessed as inhibition of NQNO-induced mutagenicity after 48 hrs; format: functional; how it was run: as §3
[8] = test system: Mus musculus; experiment: Anticonvulsant activity in mouse assessed as protection against 6 Hz psychomotor seizure at 50 mg/kg, ip after 2 hrs; format: functional, organism-based
How it was run: (§4)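 Suspension in 0.5% methylcellulose given ip to mice; corneal stimulation with 0.2 ms monopolar rectangular pulses at 6 Hz for 3 s from a constant current device, mice restrained then released to observation cage. Protected if normal exploratory behaviour resumed within 10 s of stimulation. Scored as protected/tested, 4 mice per group.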

[9] = test system: Mus musculus; experiment: Anticonvulsant activity in mouse assessed as protection against 6 Hz psychomotor seizure at 50 mg/kg, ip after 4 hrs; format: functional, organism-based; how it was run: as §4
[10] = test system: Mus musculus; experiment: Neurotoxicity in mouse at 50 mg/kg, ip after 1 hr by rotarod test; format: toxicity, organism-based; settings: in vivo; how it was run: as §1
[11] = test system: Vibrio harveyi; experiment: Antimutagenic activity against Vibrio harveyi BB7M assessed as inhibition of NQNO-induced mutagenicity after 48 hrs; format: functional; how it was run: as §3
[12] = test system: Mus musculus; experiment: Neurotoxicity in mouse at 50 mg/kg, ip after 4 hrs by rotarod test; format: toxicity, organism-based; settings: in vivo; how it was run: as §1
[13] = test system: Vibrio harveyi; experiment: Mutagenicity in Vibrio harveyi BB7XM assessed as number of colonies after 48 hrs (reference value: 14 no_unit); format: ADME, organism-based; settings: in vivo; how it was run: as §2
[14] = test system: Vibrio harveyi; experiment: Mutagenicity in Vibrio harveyi BB7 assessed as number of colonies after 48 hrs (reference value: 13 to 14 no_unit); format: ADME, organism-based; settings: in vivo; how it was run: as §2
[15] = test system: Mus musculus; experiment: Anticonvulsant activity in mouse assessed as protection against 6 Hz psychomotor seizure at 50 mg/kg, ip after 1 hr; format: functional, organism-based; how it was run: as §4
[16] = test system: Mus musculus; experiment: Anticonvulsant activity in ip dosed mouse assessed as protection against maximal electric shock-induced seizures; format: functional, organism-based
How it was run: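 Compound suspended in 0.5% methylcellulose and given ip to mice; screening doses 30, 100 and 300 mg/kg, read at 0.25–4 h. Protection was defined as abolition of hindlimb tonic extension.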

[17] = test system: Rattus norvegicus; experiment: Anticonvulsant activity in rat assessed as protection against maximal electric shock-induced seizures at 30 mg/kg, po measured after […]; format: functional, organism-based
[18] = test system: Mus musculus; experiment: Neurotoxicity in mouse at 100 mg/kg, ip after 2 hrs by rotarod test; format: toxicity, organism-based; settings: in vivo; how it was run: as §1
[19] = test system: Rattus norvegicus; experiment: Neurotoxicity in rat at 30 mg/kg, ip after […] by rotarod test; format: toxicity, organism-based; settings: in vivo
[20] = test system: Mus musculus; experiment: Anticonvulsant activity in mouse assessed as protection against maximal electric shock-induced seizures at 100 mg/kg, ip measured after […]; format: functional, organism-based
[21] = test system: Mus musculus; experiment: Anticonvulsant activity in mouse assessed as protection against maximal electric shock-induced seizures at 100 mg/kg, ip measured after 0.5 hrs; format: functional, organism-based
How it was run: (§5)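 Mice dosed ip with suspension in 0.5% methylcellulose; maximal electroshock applied at the listed time after dosing. Protection = abolition of hindlimb tonic extension component of seizure; reported as animals protected/animals tested.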

[22] = test system: Rattus norvegicus; experiment: Neurotoxicity in rat at 30 mg/kg, po after 2 hrs by rotarod test; format: toxicity, organism-based; settings: in vivo
[23] = test system: Rattus norvegicus; experiment: Neurotoxicity in rat at 30 mg/kg, ip after 0.5 hrs by rotarod test; format: toxicity, organism-based; settings: in vivo
[24] = test system: Rattus norvegicus; experiment: Neurotoxicity in rat at 30 mg/kg, po after 4 hrs by rotarod test; format: toxicity, organism-based; settings: in vivo
[25] = test system: Rattus norvegicus; experiment: Anticonvulsant activity in rat assessed as protection against maximal electric shock-induced seizures at 30 mg/kg, ip measured after 2 hrs; format: functional, organism-based
How it was run: (§6)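 Rats dosed ip or orally as 0.5% methylcellulose suspension; maximal electroshock at listed time. Protection = abolition of hindlimb tonic extension; 4 rats per group, scored protected/tested.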

[26] = test system: Mus musculus; experiment: Neurotoxicity in mouse at 100 mg/kg, ip after 1 hr by rotarod test; format: toxicity, organism-based; settings: in vivo; how it was run: as §1
[27] = test system: Rattus norvegicus; experiment: Anticonvulsant activity in rat assessed as protection against maximal electric shock-induced seizures at 30 mg/kg, po measured after 0.5 hrs; format: functional, organism-based; how it was run: as §6
[28] = test system: Mus musculus; experiment: Anticonvulsant activity in mouse assessed as protection against maximal electric shock-induced seizures at 100 mg/kg, ip measured after 4 hrs; format: functional, organism-based; how it was run: as §5
[29] = test system: Rattus norvegicus; experiment: Neurotoxicity in rat at 30 mg/kg, ip after 1 hr by rotarod test; format: toxicity, organism-based; settings: in vivo
[30] = test system: Mus musculus; experiment: Anticonvulsant activity in mouse assessed as protection against 6 Hz psychomotor seizure at 100 mg/kg, ip after 4 hrs; format: functional, organism-based; how it was run: as §4
[31] = test system: Rattus norvegicus; experiment: Anticonvulsant activity in rat assessed as protection against maximal electric shock-induced seizures at 30 mg/kg, po measured after 2 hrs; format: functional, organism-based; how it was run: as §6
[32] = test system: Rattus norvegicus; experiment: Neurotoxicity in rat at 30 mg/kg, po after […] by rotarod test; format: toxicity, organism-based; settings: in vivo
[33] = test system: Rattus norvegicus; experiment: Anticonvulsant activity in rat assessed as protection against maximal electric shock-induced seizures at 30 mg/kg, ip measured after 4 hrs; format: functional, organism-based; how it was run: as §6
[34] = test system: Rattus norvegicus; experiment: Neurotoxicity in rat at 30 mg/kg, po after 1 hr by rotarod test; format: toxicity, organism-based; settings: in vivo
[35] = test system: Rattus norvegicus; experiment: Anticonvulsant activity in rat assessed as protection against maximal electric shock-induced seizures at 30 mg/kg, po measured after 1 hr; format: functional, organism-based; how it was run: as §6
[36] = test system: Rattus norvegicus; experiment: Anticonvulsant activity in rat assessed as protection against maximal electric shock-induced seizures at 30 mg/kg, po measured after 4 hrs; format: functional, organism-based; how it was run: as §6
[37] = test system: Rattus norvegicus; experiment: Neurotoxicity in rat at 30 mg/kg, po after 0.5 hrs by rotarod test; format: toxicity, organism-based; settings: in vivo
[38] = test system: Rattus norvegicus; experiment: Neurotoxicity in rat at 30 mg/kg, ip after 2 hrs by rotarod test; format: toxicity, organism-based; settings: in vivo
[39] = test system: Mus musculus; experiment: Anticonvulsant activity in mouse assessed as protection against 6 Hz psychomotor seizure at 100 mg/kg, ip after 2 hrs; format: functional, organism-based; how it was run: as §4
[40] = test system: Mus musculus; experiment: Neurotoxicity in mouse at 100 mg/kg, ip after 4 hrs by rotarod test; format: toxicity, organism-based; settings: in vivo; how it was run: as §1
[41] = test system: Rattus norvegicus; experiment: Neurotoxicity in rat at 30 mg/kg, ip after 4 hrs by rotarod test; format: toxicity, organism-based; settings: in vivo

For Cc1cc(C)c(OCCOCCN[C@@H]2CCCC[C@H]2O)c(C)c1 (racemic), the Activity [1] was “Non-toxic”, the Activity [2] was 10 and the Activity [3] was 15. For the same molecule, the Activity [4] was “Non-toxic”, the “inhibition (INH)” value [5] was 0% and the “inhibition (INH)” value [6] was 62%. For the same molecule, the “inhibition (INH)” value [7] was 0%, the Activity [8] was “inactive” and the Activity [9] was “inactive”. For the same molecule, the Activity [10] was “Non-toxic”, the “inhibition (INH)” value [11] was 27% and the Activity [12] was “Non-toxic”. The Activity [13] was 26, the Activity [14] was 20 and the Activity [15] was “inactive”.
Cc1cccc(C)c1OCC(C)N (stereo unspecified) [MEXILETINE] was tested, and the EC50 [16] was 20 mg/kg.
Cc1cccc(OCCCN2CCC(O)CC2)c1C was tested, and the Activity [17] was “inactive”, the Activity [18] was “Non-toxic” and the Activity [19] was “Non-toxic”. For the same molecule, the Activity [20] was “Active”, the Activity [21] was “Active” and the Activity [22] was “Non-toxic”. The Activity [23] was “Non-toxic”, the Activity [24] was “Non-toxic” and the Activity [25] was “inactive”. The Activity [26] was “Non-toxic”, the Activity [27] was “inactive” and the Activity [28] was “inactive”. For the same molecule, the Activity [29] was “Non-toxic”, the Activity [30] was “inactive” and the Activity [31] was “inactive”. For the same molecule, the Activity [32] was “Non-toxic”, the Activity [33] was “inactive” and the Activity [34] was “Non-toxic”. For the same molecule, the Activity [35] was “inactive”, the Activity [36] was “inactive” and the Activity [37] was “Non-toxic”. The Activity [38] was “Non-toxic”, the Activity [39] was “inactive” and the Activity [40] was “Non-toxic”. The Activity [41] was “Non-toxic”.
